# From ChEMBL document CHEMBL1123436, “Comparative toxicities and analgesic activities of three monomethylated analogues of acetaminophen” (J Med Chem, 1986)
# “And” between values parts separate entries of the source, which are not always exact repeats. Equal entries are not always repeated.
# Tests used:
# [1] = system: Mus musculus; assay: Time course of Distribution of Radioactivity in Mice brain after 3 mmol/kg dose of the Compound after 3 h; assay type: ADME, organism-based; settings: in vivo
# Outline: (§1)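 Groups of 12 mice given [acetyl-14C]-labelled drug ip, 3 mmol/kg (0.45 mCi/mmol), housed individually with urine/feces separation. Four killed at each of 1, 3 and 24 h by exsanguination. Tissues (~100 mg) digested in Soluene 350; blood digested and peroxide-bleached; feces freeze-dried, rehydrated, digested and bleached. Scintillation counting; nmol equiv/mg tissue or per mL blood/urine, means ± SE (N = 4).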
# [2] = system: Mus musculus; assay: Time course of Distribution of Radioactivity in Mice Urine after 3 mmol/kg dose of the Compound after 24 h; assay type: ADME, organism-based; settings: in vivo; outline: as §1
# [3] = system: Mus musculus; assay: Time course of Distribution of Radioactivity in Mice Urine after 3 mmol/kg dose of the Compound after 1 h; assay type: ADME, organism-based; settings: in vivo; outline: as §1
# [4] = system: Mus musculus; assay: Hepatotoxicity in Swiss-Webster Mice Caused by compound at 500 mg/kg (i.p.) dose; 9/10; assay type: functional; settings: route intraperitoneal
# Outline: (§2)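 Male Swiss-Webster mice (20 g), groups of 10, were given a single ip dose of drug in saline with no pretreatment. Survivors were decapitated at 24 h and counted. Plasma ALT was measured, and liver sections (formalin-fixed, paraffin, H&E) were scored for necrosis severity in survivors. Values are means ± SE.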
# [5] = system: Mus musculus; assay: Time course of Distribution of Radioactivity in Mice kidney after 3 mmol/kg dose of the Compound after 1 h; assay type: ADME, organism-based; settings: in vivo; outline: as §1
# [6] = system: Mus musculus; assay: Time course of Distribution of Radioactivity in Mice Urine after 3 mmol/kg dose of the Compound after 3 h; assay type: ADME, organism-based; settings: in vivo; outline: as §1
# [7] = system: Mus musculus; assay: Time course of Distribution of Radioactivity in Mice stomach after 3 mmol/kg dose of the Compound after 3 h; assay type: ADME, organism-based; settings: in vivo; outline: as §1
# [8] = system: Mus musculus; assay: Time course of Distribution of Radioactivity in Mice intestine after 3 mmol/kg dose of the Compound after 1 h; assay type: ADME, organism-based; settings: in vivo; outline: as §1
# [9] = system: Mus musculus; assay: Time course of Distribution of Radioactivity in Mice Liver after 3 mmol/kg dose of the Compound after 1 h; assay type: ADME, organism-based; settings: in vivo; outline: as §1
# [10] = system: Mus musculus; assay: Time course of Distribution of Radioactivity in Mice feces after 3 mmol/kg dose of the Compound after 1 hr; assay type: ADME, organism-based; settings: in vivo; outline: as §1
# [11] = system: Mus musculus; assay: (§3) Hepatotoxicity in Swiss-Webster Mice Caused by compound at 500 mg/kg (i.p.) dose; assay type: functional, organism-based; design: dose 500 mg/kg
# Outline: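 Male Swiss-Webster mice (20 g), groups of 10, dosed ip in saline; some groups pretreated with phenobarbital (80 mg/kg ip at 72, 60, 48, 24 h), cobaltous chloride (30 mg/kg ip at 48, 36, 24, 12 h) or neat piperonyl butoxide (1360 mg/kg ip, 30 min before). Survivors killed at 24 h; plasma ALT measured, liver H&E sections scored for necrosis; means ± SE.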
# [12] = system: Mus musculus; assay: Time course of Distribution of Radioactivity in Mice kidney after 3 mmol/kg dose of the Compound after 24 h; assay type: ADME, organism-based; settings: in vivo; outline: as §1
# [13] = system: Mus musculus; assay: as §3; assay type: functional; settings: route intraperitoneal; outline: as §2
# [14] = system: Mus musculus; assay: Time course of Distribution of Radioactivity in Mice spleen after 3 mmol/kg dose of the Compound after 24 h; assay type: ADME, organism-based; settings: in vivo; outline: as §1
# [15] = system: Mus musculus; assay: Time course of Distribution of Radioactivity in Mice intestine after 3 mmol/kg dose of the Compound after 24 h; assay type: ADME, organism-based; settings: in vivo; outline: as §1
# [16] = system: Mus musculus; assay: Time course of Distribution of Radioactivity in Mice blood after 3 mmol/kg dose of the Compound after 24 h; assay type: ADME, organism-based; settings: in vivo; outline: as §1
# [17] = system: Mus musculus; assay: Urinary Metabolic (N-methylacetaminophen) profile in the mouse 24 hr after dose of 3 mmol/kg of the compound; assay type: ADME, organism-based, Urine; settings: in vivo
# [18] = system: Mus musculus; assay: Time course of Distribution of Radioactivity in Mice Liver after 3 mmol/kg dose of the Compound after 24 h; assay type: ADME, organism-based; settings: in vivo; outline: as §1
# [19] = system: Mus musculus; assay: Urinary Metabolic (Acetaminophen) profile in the mouse 24 h after dose of 3 mmol/kg of the compound; assay type: ADME, organism-based, Urine; settings: in vivo
# [20] = species on record: Mus musculus; assay: Analgesic activity determined in mice using the Bradykinin-induced Writhing test; assay type: organism-based
# Outline: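 Male CD1 mice (15–20 g), test drug given orally 15 min before bradykinin ip (4 μg in 0.2 mL sterile water), then a second bradykinin injection (0.2 μg/0.1 mL) 15 min later. Writhing was scored over the next 10 min, with control groups of 10 mice. ED50 was derived by log-probit analysis from at least five doses, with 95% limits.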
# [21] = system: Mus musculus; assay: Time course of Distribution of Radioactivity in Mice brain after 3 mmol/kg dose of the Compound after 1 h; assay type: ADME, organism-based; settings: in vivo; outline: as §1
# [22] = system: Mus musculus; assay: Time course of Distribution of Radioactivity in Mice intestine after 3 mmol/kg dose of the Compound after 3 h; assay type: ADME, organism-based; settings: in vivo; outline: as §1
# [23] = system: Mus musculus; assay: Time course of Distribution of Radioactivity in Mice blood after 3 mmol/kg dose of the Compound after 3 h; assay type: ADME, organism-based; settings: in vivo; outline: as §1
# [24] = system: Mus musculus; assay: Time course of Distribution of Radioactivity in Mice brain after 3 mmol/kg dose of the Compound after 24 h; assay type: ADME, organism-based; settings: in vivo; outline: as §1
# [25] = system: Mus musculus; assay: Time course of Distribution of Radioactivity in Mice kidney after 3 mmol/kg dose of the Compound after 3 h; assay type: ADME, organism-based; settings: in vivo; outline: as §1
# [26] = system: Mus musculus; assay: Time course of Distribution of Radioactivity in Mice lungs/heart after 3 mmol/kg dose of the Compound after 24 h; assay type: ADME, organism-based, Lung; settings: in vivo; outline: as §1
# [27] = system: Mus musculus; assay: Time course of Distribution of Radioactivity in Mice Liver after 3 mmol/kg dose of the Compound after 3 h; assay type: ADME, organism-based; settings: in vivo; outline: as §1
# [28] = system: Mus musculus; assay: Time course of Distribution of Radioactivity in Mice lungs/heart after 3 mmol/kg dose of the Compound after 3 h; assay type: ADME, organism-based, Lung; settings: in vivo; outline: as §1
# [29] = system: Mus musculus; assay: Time course of Distribution of Radioactivity in Mice lungs/heart after 3 mmol/kg dose of the Compound after 1 h; assay type: ADME, organism-based, Lung; settings: in vivo; outline: as §1
# [30] = system: Mus musculus; assay: Time course of Distribution of Radioactivity in Mice blood after 3 mmol/kg dose of the Compound after 1 h; assay type: ADME, organism-based; settings: in vivo; outline: as §1
# [31] = system: Mus musculus; assay: Time course of Distribution of Radioactivity in Mice feces after 3 mmol/kg dose of the Compound after 24 h; assay type: ADME, organism-based; settings: in vivo; outline: as §1
# [32] = system: Mus musculus; assay: Urinary Metabolic (3-methoxy-N-methylacetaminophen) profile in the mouse 24 hr after dose of 3 mmol/kg of the compound; assay type: ADME, organism-based, Urine; settings: in vivo
# [33] = system: Mus musculus; assay: Urinary Metabolic (3-hydroxy-N-methylacetaminophen) profile in the mouse 24 hr after dose of 3 mmol/kg of the compound; assay type: ADME, organism-based, Urine; settings: in vivo
# [34] = system: Mus musculus; assay: Time course of Distribution of Radioactivity in Mice stomach after 3 mmol/kg dose of the Compound after 1 h; assay type: ADME, organism-based; settings: in vivo; outline: as §1
# [35] = system: Mus musculus; assay: Time course of Distribution of Radioactivity in Mice spleen after 3 mmol/kg dose of the Compound after 1 h; assay type: ADME, organism-based; settings: in vivo; outline: as §1
# [36] = system: Mus musculus; assay: Time course of Distribution of Radioactivity in Mice feces after 3 mmol/kg dose of the Compound after 3 h; assay type: ADME, organism-based; settings: in vivo; outline: as §1
# [37] = system: Mus musculus; assay: Hepatotoxicity in Swiss-Webster Mice Caused by compound at 1000 mg/kg (i.p.) dose; 5/10; settings: route intraperitoneal
# [38] = system: Mus musculus; assay: Time course of Distribution of Radioactivity in Mice stomach after 3 mmol/kg dose of the Compound after 24 h; assay type: ADME, organism-based; settings: in vivo; outline: as §1
# [39] = system: Mus musculus; assay: Time course of Distribution of Radioactivity in Mice spleen after 3 mmol/kg dose of the Compound after 3 h; assay type: ADME, organism-based; settings: in vivo; outline: as §1
smiles,measurement,setting,value
CC(=O)N(C)c1ccc(O)cc1,Radioactivity,[1],0.05 nM equiv (mg of tissue)-1
same,Radioactivity,[2],6978 nM equiv (ml of urine)-1
same,Radioactivity,[3],7.67 nM equiv (ml of urine)-1
same,Survivors at 24 h,[4],9
same,Radioactivity,[5],3.73 nM equiv (mg of tissue)-1
same,Radioactivity,[6],3200 nM equiv (ml of urine)-1
same,Radioactivity,[7],0.87 nM equiv (mg of tissue)-1
same,Radioactivity,[8],2.17 nM equiv (mg of tissue)-1
same,Radioactivity,[9],3.16 nM equiv (mg of tissue)-1
same,Radioactivity,[10],0.03 nM equiv mg-1
same,Plasma ALT at 24 h,[11],27 mU ml-1 and 32 mU ml-1
same,Radioactivity,[12],0.05 nM equiv (mg of tissue)-1
same,Hepatic necrosis in survivors,[13],0
same,Radioactivity,[14],0.03 nM equiv (mg of tissue)-1
same,Radioactivity,[15],0.61 nM equiv (mg of tissue)-1
same,Radioactivity,[16],14.6 nM equiv (ml of blood)-1
same,Administered dose,[17],78.9%
same,Radioactivity,[18],0.05 nM equiv (mg of tissue)-1
same,Administered dose,[19],1.9%
same,ED50,[20],> 200 mg/kg
same,Radioactivity,[21],1.03 nM equiv (mg of tissue)-1
same,Radioactivity,[22],1.52 nM equiv (mg of tissue)-1
same,Radioactivity,[23],501 nM equiv (ml of blood)-1
same,Radioactivity,[24],0.01 nM equiv (mg of tissue)-1
same,Radioactivity,[25],0.49 nM equiv (mg of tissue)-1
same,Radioactivity,[26],0.03 nM equiv (mg of tissue)-1
same,Radioactivity,[27],0.6 nM equiv (mg of tissue)-1
same,Radioactivity,[28],0.13 nM equiv (mg of tissue)-1
same,Radioactivity,[29],1.78 nM equiv (mg of tissue)-1
same,Radioactivity,[30],1855 nM equiv (ml of blood)-1
same,Radioactivity,[31],74.5 nM equiv mg-1
same,Administered dose,[32],13.7%
same,Administered dose,[33],0.6%
same,Radioactivity,[34],0.21 nM equiv (mg of tissue)-1
same,Radioactivity,[35],1.58 nM equiv (mg of tissue)-1
same,Radioactivity,[36],3.17 nM equiv mg-1
same,Survivors at 24 h,[37],5
same,Radioactivity,[38],0.08 nM equiv (mg of tissue)-1
same,Radioactivity,[39],0.13 nM equiv (mg of tissue)-1
